# Measurements reported in ChEMBL document CHEMBL1129943, “5-aminocoumarans: dual inhibitors of lipid peroxidation and dopamine release with protective effects against central nervous system trauma and ischemia” (J Med Chem, 1997).
# Experiments:
# Format in all cases: functional
# Mus musculus [1] = assay: Locomotor activity was measured for 1 hour after administration of 0.3 mg/kg dihydrochloride in mice (9 mice were used)
# In short: (§1)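 Male ICR mice, 5 weeks, 25–35 g, acclimated 90 min. (S)- or (R)-dihydrochloride given ip in 5% gum arabic. Methamphetamine 1 mg/kg ip in saline given 30 min later. Locomotor activity recorded afterwards and expressed relative to saline–methamphetamine controls; two-tailed Student's t-test.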
# Mus musculus [2] = assay: Percentage increase of locomotor activity in mice at dose of 0.3 mg/kg dihydrochloride (9 mice were used); in short: as §1
# Mus musculus [3] = assay: Locomotor activity was measured for 1 hour after administration of 0.1 mg/kg dihydrochloride in mice (10 mice were used); in short: as §1
# Mus musculus [4] = assay: Percentage increase of locomotor activity in mice at dose of 1 mg/kg dihydrochloride (9 mice were used)
# Mus musculus [5] = species: Mus musculus; assay: Peroral dose required to reduce by 50% the score of excitatory behavior induced by intrathecal injection of ferrous chloride in mice; settings: central, read-out: ID50 (the source's name)
# In short: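 Male Slc:ICR mice, 5 weeks old, 10 per dose. Compound given orally 30 min before intrathecal 5 μL of 50 mM FeCl2 in saline (between L6 and S1). Vehicle was water, or 0.5% gum arabic suspension. Behaviour scored 0–5 (biting to death) from 15 min to 1 h. ID50 from three or four doses, relative to vehicle score.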
# Mus musculus [6] = assay: Percentage increase of locomotor activity in mice at dose of 0.1 mg/kg dihydrochloride (10 mice were used); in short: as §1
# Mus musculus [7] = assay: Locomotor activity was measured for 1 hour after administration of 1 mg/kg dihydrochloride in mice (9 mice were used); in short: as §1
# Mus musculus [8] = assay: Percentage increase of locomotor activity in mice at dose of 1 mg/kg apomorphine (11 mice were used)
# In short: (§2)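 Male ICR mice, 5 weeks. Dihydrochloride given ip 30 min before apomorphine 1 mg/kg sc, the hypermotility inducer used in place of methamphetamine. Spontaneous motor activity monitored afterwards; two-tailed Student's t-test.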
# Mus musculus [9] = assay: Locomotor activity was measured for 1 hour after administration of 1 mg/kg apomorphine in mice (11 mice were used); in short: as §2
# Mus musculus [10] = assay: Locomotor activity was measured for 1 hour after administration of 1 mg/kg of dihydrchloride in mice (15 mice were used); in short: as §1
# Mus musculus [11] = assay: Locomotor activity was measured for 1 hour after administration of 3 mg/kg of dihydrchloride in mice (13 mice were used); in short: as §1
# Mus musculus [12] = assay: Percentage increase of locomotor activity in mice at a dose of 10 mg/kg dihydrochloride (16 mice were used); in short: as §1
# Mus musculus [13] = assay: Percentage increase of locomotor activity in mice at a dose of 1 mg/kg dihydrochloride (15 mice were used); in short: as §1
# Mus musculus [14] = assay: Locomotor activity was measured for 1 hour after administration of 10 mg/kg of dihydrchloride in mice (16 mice were used); in short: as §1
# Mus musculus [15] = assay: Percentage increase of locomotor activity in mice at a dose of 3 mg/kg dihydrochloride (13 mice were used); in short: as §1
SMILES,Locomotor activity (Mus musculus [1]),Increase (Mus musculus [2]),Locomotor activity (Mus musculus [3]),Increase (Mus musculus [4]),ED50 (Mus musculus [5]),Increase (Mus musculus [6]),Locomotor activity (Mus musculus [7]),Increase (Mus musculus [8]),Locomotor activity (Mus musculus [9]),Locomotor activity (Mus musculus [10]),Locomotor activity (Mus musculus [11]),Increase (Mus musculus [12]),Increase (Mus musculus [13]),Locomotor activity (Mus musculus [14]),Increase (Mus musculus [15])
Cc1c(C)c2c(c(C)c1N)C[C@@](C)(CN1CCC(c3ccccc3)CC1)O2,1102,54.4%,2103,35.1%,10.8 mg/kg,113.2%,773,124.5%,841,,,,,,
Cc1c(C)c2c(c(C)c1N)C[C@](C)(CN1CCC(c3ccccc3)CC1)O2,,,,,11.6 mg/kg,,,,,1472,1852,67.7%,129%,889,169%
